Published values gathered from unrelated publications.
RPS6KA1: Ribosomal protein S6 kinase alpha-1 (RPS6KA1, Homo sapiens, UniProt Q15418)
RPS6KA1 C-terminal kinase domain: Ribosomal protein S6 kinase alpha-1, C-terminal kinase domain (RPS6KA1, Homo sapiens, UniProt Q15418)

CC(C)(C)c1cc(C=C(C#N)C#N)cc(Br)c1O
remaining activity (RPS6KA1; enzyme activity; inhibitor; 0.5 µM): 104%

Cn1cc(-c2cccc(N3CCc4c(sc5c4CC(C)(C)C5)C3=O)c2CO)cc(Nc2ccncn2)c1=O
inhibition (RPS6KA1; enzyme activity; inhibitor; 1 µM): -1%

Cc1nn(C)cc1-c1nc2c(N3CCN(Cc4ccc(Cl)cc4)CC3)c(Cl)cnc2[nH]1
remaining binding (Ribosomal protein S6 kinase alpha-1, N-terminal kinase domain (RPS6KA1, Homo sapiens, UniProt Q15418); binding; competition with immobilised ligand; 1 µM): 100%

C#Cc1n[nH]c2c(-c3cn([C@@H](C)c4ccccn4)c(=O)[nH]c3=O)cc(F)cc12
inhibition (RPS6KA1; enzyme activity; inhibitor; 0.1 µM): 7.4%

O=c1[nH]c2ccccc2n1C1CCN(Cc2ccc(-c3[nH]c4cc5ncnc5cc4nc3-c3ccccc3)cc2)CC1
remaining signal (RPS6KA1; cell-free assay; 0.5 µM): 101%

C#Cc1n[nH]c2c(-c3cn([C@@H](C)c4ccccc4)c(=O)[nH]c3=O)cc(F)cc12
inhibition (RPS6KA1; enzyme activity; inhibitor; 0.1 µM): 6.2%

Cn1cncc1[C@@](O)(COc1ccc(C#N)cc1-c1ccc(OC(F)(F)F)cc1)c1ccc(C#N)cc1
remaining binding (RPS6KA1 C-terminal kinase domain; cell-free assay; competition with immobilised ligand; 1 µM): 100%

Nc1ncc(-c2nc(N3CCOCC3)nc(N3CCOCC3)n2)c(C(F)F)n1
remaining binding (RPS6KA1 C-terminal kinase domain; binding; competition with immobilised ligand; 10 µM): 88%

N#CC1(c2ccccn2)CCN(Cc2cc(C(=O)O)c(=O)n3ccccc23)CC1
remaining binding (RPS6KA1 C-terminal kinase domain; cell-free assay; competition with immobilised ligand; 1 µM): 100%

Cn1cc(-c2cc(F)cc(N3CCn4c(cc5c4CCCC5)C3=O)c2CO)cc(Nc2ccc(N3CCN(C4COC4)CC3)cn2)c1=O
inhibition (RPS6KA1; enzyme activity; inhibitor; 0.1 µM): 0%
